In series [1] the test system is 4T1. Description: Inhibition of cell migration of mouse 4T1 cells after 4 days by scratch wound healing assay. The class given is functional, cell-based. Conditions: 4T1, 96 h. The method, boiled down:
(§1)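 Wounds were scratched through confluent cell monolayers with a floating pin tool, then compounds were added at concentrations chosen to avoid cytotoxicity. Plates were incubated 4 days at 37°C, then fixed and stained. Fluorescence in the wound area quantified wound closure, and IC50 for inhibition of wound healing was reported.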

For series [2], the system named is 4T1. Description: Cytotoxicity against […] cells. In kind it is functional, cell-based.
The subject of series [3] is MDA-MB-231. Description: Cytotoxicity against human MDA-MB-231 cells. In kind it is functional, cell-based.
Series [4] concerns MDA-MB-231. The series is described as follows: Inhibition of human MDA-MB-231 cell migration after 4 days by scratch wound healing assay. In kind it is functional, cell-based. Conditions: MDA-MB-231, 96 h. The method, boiled down: as §1
The nature of series [5]: Metabolic stability in mouse plasma assessed as half life. In kind it is ADME, cell-free.

Molecules are shown by their SMILES. Where only a bound is given, the exact number is not on record here.

As a reminder, the IC50 is the midpoint of a concentration-inhibition curve. The low end stands for greater potency in that assay, the high end for weaker potency in that assay. Take `C/C(=C\[C@H](C)C(=O)CCCC1CC(=O)NC(=O)C1)[C@H](O)[C@@H](C)[C@H](O)[C@@H](O)/C=C/CC/C=C/C(=O)O`: the IC50 in the series on 4T1 [1], in the series with 4T1 [2], in the series on MDA-MB-231 [3] and in the series with MDA-MB-231 [4] was > 100 µM throughout.
For the compound `CO[C@@H](/C=C/CC/C=C/C(=O)O)[C@@H](O)[C@H](C)[C@@H](O)/C(C)=C/[C@H](C)C(=O)C[C@H](O)CC1CC(=O)NC(=O)C1`, the half-inhibitory concentration (IC50) in the series with 4T1 [1], with 4T1 [2], in the series on MDA-MB-231 [3] and in the series on MDA-MB-231 [4] was > 100 µM each time.
`C/C(=C\[C@@H](C)[C@H](O)C/C=C/CC/C=C/C(=O)O)[C@@H](O)[C@H](C)C(=O)CCCC1CC(=O)NC(=O)C1`: the concentration for half-maximal inhibition (IC50) with 4T1 [1], in the series on 4T1 [2], in the series with MDA-MB-231 [3] and in the series on MDA-MB-231 [4] was > 100 µM throughout.
On to `C/C(=C\[C@@H](C)CC/C=C/CC/C=C/C(=O)O)[C@H](O)[C@H](C)C(=O)C[C@H](O)CC1CC(=O)NC(=O)C1`, for which the IC50 with 4T1 [1], in the series on 4T1 [2], in the series on MDA-MB-231 [3] and in the series on MDA-MB-231 [4] was > 100 µM in each case.
For `C/C(=C\[C@@H](C)[C@H](O)[C@@H](O)/C=C/CC/C=C/C(=O)O)[C@H](O)[C@H](C)C(=O)CCCC1CC(=O)NC(=O)C1`, the IC50 with 4T1 [1], in the series on 4T1 [2], with MDA-MB-231 [3] and in the series on MDA-MB-231 [4] was > 100 µM each time.
Take `CO[C@@H](/C=C/CC/C=C/C(=O)O)[C@@H](O)[C@H](C)/C=C(\C)[C@H](O)[C@H](C)C(=O)C[C@H](O)CC1CC(=O)NC(=O)C1`: the IC50 was > 100 µM with 4T1 [1], 20 µM with 4T1 [2], > 100 µM in the series on MDA-MB-231 [3] and > 100 µM in the series with MDA-MB-231 [4].
On to `CO[C@@H](/C=C/CC/C=C/C(=O)O)[C@@H](O)[C@H](C)/C=C(\C)[C@@H](O)[C@H](C)C(=O)CCCC1CC(=O)NC(=O)C1`, for which the IC50 in the series with 4T1 [1], with 4T1 [2], in the series on MDA-MB-231 [3] and in the series on MDA-MB-231 [4] was > 100 µM each time.
As for `C/C(=C\[C@@H](C)CC/C=C/CC/C=C/C(=O)O)[C@@H](O)[C@H](C)C(=O)C[C@H](O)CC1CC(=O)NC(=O)C1`, the IC50 in the series on 4T1 [1] was > 100 µM; in the series on 4T1 [2], 81 µM; with MDA-MB-231 [3], > 100 µM; in the series with MDA-MB-231 [4], > 100 µM.
For `CO[C@@H](/C=C/CC/C=C/C(=O)O)[C@@H](O)[C@H](C)C(O)/C(C)=C/[C@H](C)C(=O)CCCC1CC(=O)NC(=O)C1` (stereo partly drawn), the IC50 in the series on 4T1 [1], in the series with 4T1 [2], with MDA-MB-231 [3] and in the series with MDA-MB-231 [4] was > 100 µM in each case.
As for `CO[C@H]1/C=C/CC/C=C/C(=O)O[C@H]([C@H](C)C(=O)/C=C/CC2CC(=O)NC(=O)C2)/C(C)=C\[C@@H](C)[C@@H]1O`, the half-inhibitory concentration (IC50) in the series with 4T1 [1], in the series with 4T1 [2], in the series with MDA-MB-231 [3] and with MDA-MB-231 [4] was > 100 µM throughout.
Turning to `C/C1=C/[C@@H](C)[C@H](O)C/C=C/CC/C=C/C(=O)O[C@@H]1[C@H](C)C(=O)CCCC1CC(=O)NC(=O)C1`, the IC50 in the series on 4T1 [1], with 4T1 [2], with MDA-MB-231 [3] and in the series on MDA-MB-231 [4] was > 100 µM each time.
Turning to `C/C1=C/[C@@H](C)CC/C=C/CC/C=C/C(=O)O[C@@H]1[C@H](C)C(=O)C[C@H](O)CC1CC(=O)NC(=O)C1`, the IC50 in the series on 4T1 [1] was > 0.33 µM; in the series on 4T1 [2], 0.98 µM; in the series on MDA-MB-231 [3], 1 µM; in the series on MDA-MB-231 [4], 0.07 µM.
On the same counts, the results for `C/C1=C/[C@@H](C)[C@H](O)[C@@H](O)/C=C/CC/C=C/C(=O)O[C@@H]1[C@H](C)C(=O)CCCC1CC(=O)NC(=O)C1` are > 100 µM, 44 µM, > 100 µM and > 100 µM.
Regarding `CO[C@H]1/C=C/CC/C=C/C(=O)O[C@H]([C@H](C)C(=O)C[C@H](O)CC2CC(=O)NC(=O)C2)/C(C)=C\[C@@H](C)[C@@H]1O`, the IC50 in the series with 4T1 [1] worked out at 1.8 µM; in the series on 4T1 [2] it was 5.3 µM; in the series on MDA-MB-231 [3], 5.2 µM; in the series on MDA-MB-231 [4] it was 1.8 µM.
For `C/C(=C\[C@@H](C)[C@H](O)C/C=C/CC/C=C/C(=O)O)[C@H](O)[C@H](C)C(=O)CCCC1CC(=O)NC(=O)C1`, the IC50 with 4T1 [1], with 4T1 [2], in the series with MDA-MB-231 [3] and with MDA-MB-231 [4] was > 100 µM throughout.
Consider `C/C(=C\[C@H](C)C(=O)CCCC1CC(=O)NC(=O)C1)[C@H](O)[C@@H](C)[C@H](O)C/C=C/CC/C=C/C(=O)O`, for which the IC50 in the series with 4T1 [1], with 4T1 [2], in the series on MDA-MB-231 [3] and in the series with MDA-MB-231 [4] was > 100 µM in each case.
Regarding `C/C(=C\[C@@H](C)[C@H](O)[C@@H](O)/C=C/CC/C=C/C(=O)O)[C@@H](O)[C@H](C)C(=O)CCCC1CC(=O)NC(=O)C1`, the IC50 in the series on 4T1 [1], in the series with 4T1 [2], in the series on MDA-MB-231 [3] and in the series with MDA-MB-231 [4] was > 100 µM each time.
Regarding `C/C1=C/[C@@H](C)[C@H](O)C/C=C/CC/C=C/C(=O)O[C@@H]1[C@H](C)C(=O)/C=C/CC1CC(=O)NC(=O)C1`, the IC50 in the series on 4T1 [1] was > 100 µM; in the series with 4T1 [2], 8.5 µM; in the series with MDA-MB-231 [3], > 100 µM; in the series on MDA-MB-231 [4], > 100 µM.
In the case of `C/C1=C/[C@@H](C)C[C@@H](O)/C=C/CC/C=C/C(=O)O[C@@H]1[C@H](C)C(=O)C[C@H](O)CC1CC(=O)NC(=O)C1`, the IC50 is > 100 µM in the series on 4T1 [1], 10 µM in the series with 4T1 [2], 13 µM in the series on MDA-MB-231 [3] and > 100 µM in the series on MDA-MB-231 [4].
For the compound `C/C1=C/[C@@H](C)[C@H](O)C/C=C/CC/C=C/C(=O)O[C@@H]1[C@H](C)C(=O)C[C@H](O)CC1CC(=O)NC(=O)C1`, the IC50 in the series with 4T1 [1], in the series with 4T1 [2], with MDA-MB-231 [3] and with MDA-MB-231 [4] was > 100 µM each time.
Regarding `C/C1=C/[C@@H](C)[C@H](O)[C@@H](O)/C=C/CC/C=C/C(=O)O[C@@H]1[C@H](C)C(=O)/C=C/CC1CC(=O)NC(=O)C1`, the IC50 is > 100 µM with 4T1 [1], 32 µM in the series on 4T1 [2], 29 µM in the series on MDA-MB-231 [3] and > 100 µM in the series with MDA-MB-231 [4].
As for `CO[C@@H](/C=C/CC/C=C/C(=O)O)[C@@H](O)[C@H](C)/C=C(\C)[C@H](O)[C@H](C)C(=O)CCCC1CC(=O)NC(=O)C1` [DORRIGOCIN A], the IC50 with 4T1 [1], with 4T1 [2], in the series on MDA-MB-231 [3] and in the series on MDA-MB-231 [4] was > 100 µM each time.
As a reminder, the half-life is the time in which the quantity being followed falls by half. On to `CO[C@H]1/C=C/CC/C=C/C(=O)O[C@H]([C@H](C)C(=O)CCCC2CC(=O)NC(=O)C2)/C(C)=C\[C@@H](C)[C@@H]1O` [MIGRASTATIN], for which the IC50 in the series on 4T1 [1] amounted to 14 µM; with 4T1 [2] it was 5.8 µM; in the series on MDA-MB-231 [3], 4.6 µM; in the series on MDA-MB-231 [4] it was 17 µM. Besides, the half-life in series [5] was 5 min.

These data come from ChEMBL document CHEMBL1151782, “Evaluation of new migrastatin and dorrigocin congeners unveils cell migration inhibitors with dramatically improved potency” (Bioorg Med Chem Lett, 2008).
